Seven molecules from PubChem BioAssay can be followed below.

Test [1] in a line: inhibitors of TNFa-induced NFkB p65 translocation, primary screen, imaging, HUVEC, MLSMR starter and 10KST1 sets (AID 438;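 active means inhibition above 20% together with a positive visual image hit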;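 further: compound added about 3h40 before a 20 min TNFalpha stimulation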;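 on inhibition: signal is the nuclear over cytoplasmic p65 intensity ratio per well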). The following applies: HUVEC TNFa-induced p65 nuclear translocation; cell count: measured here: nuclei count (cytotoxicity indicator), at 2.08 µM; inhibition: at 2 µM, stronger effect = higher value, 0% TNFa-plus-vehicle, 100% no-TNFa wells.
The nature of test [2]: endothelial E-selectin expression blockers – imaging, HUVEC, immunofluorescence, MLSMR starter and 10KST1 sets, primary screen (AID 487;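 active means visually confirmed hit in the image check and inhibition above 20%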;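 on inhibition: signal is fraction of cell area covered by stained E-selectin grains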;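 on nuclei count: 100% = median nuclei count of all wells on the same plate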). The following applies: HUVEC TNFalpha-induced E-selectin immunofluorescence imaging, at 2 µM; inhibition: stronger effect = higher value; nuclei count: measured here: cell number, toxicity.
Test [3] in a line: Primary imaging screen for DUSP6 inhibitors that restore phospho-Erk in transfected HeLa cells, chemical complementation (AID 609).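 On inhibition: phospho-Erk level distribution per well compared with pooled transfected vehicle control wells.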 As to conditions: HeLa MKP-3 transfected, phospho-Erk imaging KS statistic, at 10 µM, cells stimulated with TPA for 15 min.
The target in test [4] is Dual specificity protein phosphatase 6 (Homo sapiens) (UniProt Q16828). Described as above. As to conditions: HeLa MKP-3 transfected, phospho-Erk imaging KS statistic; at 10 µM; stronger effect = higher value; cells stimulated with TPA for 15 min.
Chain of Dual specificity protein phosphatase 6 (Homo sapiens) (Q16828 whole entry, looked up): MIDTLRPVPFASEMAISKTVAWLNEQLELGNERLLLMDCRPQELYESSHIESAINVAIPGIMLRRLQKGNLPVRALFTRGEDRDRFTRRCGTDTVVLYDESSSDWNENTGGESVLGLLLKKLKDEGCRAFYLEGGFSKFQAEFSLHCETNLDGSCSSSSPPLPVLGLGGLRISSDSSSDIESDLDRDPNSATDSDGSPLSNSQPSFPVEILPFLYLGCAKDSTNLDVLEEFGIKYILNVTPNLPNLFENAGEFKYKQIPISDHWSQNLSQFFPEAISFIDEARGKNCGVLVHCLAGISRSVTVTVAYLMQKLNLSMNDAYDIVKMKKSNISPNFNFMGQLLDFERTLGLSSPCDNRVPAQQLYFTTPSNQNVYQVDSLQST
The target in test [5] is Voltage-gated potassium channel subunit beta-2 (Rattus norvegicus) (UniProt P62483). The test can be described thus: inhibitors of rat Kvbeta2 reductase activity – biochemical, NADPH fluorescence, primary screen (AID 622;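 active means fluorescence slope higher than the sample average by over 3 SD, cut at about -0.22 in these data, passing the limit was not always enough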;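 further: slope of raw intensity against log time taken from 70 to 1610 s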). As to conditions: recombinant KvBeta, 4-cyanobenzaldehyde reduction, at 10 µM, stronger effect = higher value.
Chain of Voltage-gated potassium channel subunit beta-2 (Rattus norvegicus) (P62483 whole entry, looked up): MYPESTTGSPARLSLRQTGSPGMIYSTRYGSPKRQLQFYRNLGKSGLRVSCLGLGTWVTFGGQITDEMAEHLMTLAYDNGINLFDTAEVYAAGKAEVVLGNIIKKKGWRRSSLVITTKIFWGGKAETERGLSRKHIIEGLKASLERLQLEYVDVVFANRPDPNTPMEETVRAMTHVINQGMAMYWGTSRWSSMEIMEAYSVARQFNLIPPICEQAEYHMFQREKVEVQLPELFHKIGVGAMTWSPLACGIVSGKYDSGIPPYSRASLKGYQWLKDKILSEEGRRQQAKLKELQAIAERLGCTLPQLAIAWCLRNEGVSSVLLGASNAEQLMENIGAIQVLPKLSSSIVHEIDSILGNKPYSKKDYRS
The target is the same in test [6]. The test can be described thus: enhancers of rat Kvbeta2 NADPH turnover – biochemical, NADPH fluorescence, primary screen (AID 623;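 active means NADPH fluorescence slope more negative than the mean of all samples by about 3 SD, 99.7% confidence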;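 further: fluorescence intensity change per second fitted from 20 to 320 s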). The following applies: Recombinant KvBeta, NADPH fluorescence decrease slope, 10 min; at 10 µM; stronger effect = lower value.
The target of test [7] is Muscarinic acetylcholine receptor M4 (Homo sapiens) (UniProt P08173). The experiment in a line: M4-linked GIRK flux change, two-sided – cell-based, HEK293 M4/GIRK, thallium flux, BTC-AM, M4 allosteric agonist project, primary screen (AID 625;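 active means fluorescence slope after compound addition differing from the mean of all tested samples at 99.7% confidence, mostly higher but some lower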;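 further: thallium influx through GIRK channels coupled to M4 in HEK293 cells with BTC-AM dye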). As to conditions: at 10 µM, actives lie on both sides. Put shortly:
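System: HEK293 cells with M4 receptor and GIRK channels | Incubation: Cells overnight at 37 °C, BTC-AM loading 1 h, reads 2 min total | Technique: Kinetic BTC-AM fluorescence sampled at 1 Hz, 10 s pre-addition baseline | Measure: Post-addition slope, 15–24 s, of baseline-normalized fluorescence | Control set: Carbachol positive, DMSO negative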

Test [8] is described as follows: inhibitors of larval lipid processing in zebrafish, primary screen, whole organism, PED6 fluorescence, gall bladder and intestine (AID 686;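 active means a full or partial loss of lipid-probe fluorescence in the fish gall bladder, intestine or both, judged by eye; inactive means no fluorescence loss, or compound toxic to the fish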;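 further: larvae 5 to 7 days old with five fish per well; signal comes from phospholipase A2 cleavage of quenched PED6 carried via bile; overnight exposure to compound and PED6 before scoring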). As to conditions: Zebrafish larvae PED6 lipid processing, fluorescence scoring; screened at 20 µM (by protocol). Put shortly:
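Test system – live zebrafish larvae aged 5-7 days, whole organism · Buffer or medium – E3 fish medium · Reagent – quenched phospholipase substrate PED6, 100 nM final, ingested by larvae · Doses – 20 µM single dose · Incubation – overnight compound and PED6 incubation · Technique – visual fluorescence microscopy scoring of gall bladder, gut · Read-out basis – visual per-well fluorescence inhibition score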

Test [9] in a line: loss of swimming-algae plug formation – whole organism, Chlamydomonas reinhardtii, WT vs cilia-less mutant, absorbance, 96-well, primary screen (AID 463189;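 active means inhibition at or above 50% relative to wild type and mutant plate controls; inactive means inhibition below 50%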;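 further: 0% = wild type cc124 cells in DMSO and 100% = ciliumless bld1 mutant cells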). As to conditions: Chlamydomonas reinhardtii gravitaxis, OD600 absorbance, 2 days; at 10 µM; stronger effect = higher value.
[10] abbreviates: measured here: cell density z-score.
Setting [11] is: measured here: nuclear c-Myc green intensity z-score.
Where [12] appears, read: measured here: nuclear pErk red intensity z-score, stronger effect = higher value.

Structures are written as SMILES. The source made the active and inactive calls.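 How the source made its calls, unless noted: active means compounds giving at least 50% inhibition in the cell-based MKP-3 phosphatase rescue imaging test; inactive means the rest.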

A word on the inhibition: it is the relative decrease from the control value, in per cent.

Chain of Muscarinic acetylcholine receptor M4 (Homo sapiens) (P08173 whole entry, looked up): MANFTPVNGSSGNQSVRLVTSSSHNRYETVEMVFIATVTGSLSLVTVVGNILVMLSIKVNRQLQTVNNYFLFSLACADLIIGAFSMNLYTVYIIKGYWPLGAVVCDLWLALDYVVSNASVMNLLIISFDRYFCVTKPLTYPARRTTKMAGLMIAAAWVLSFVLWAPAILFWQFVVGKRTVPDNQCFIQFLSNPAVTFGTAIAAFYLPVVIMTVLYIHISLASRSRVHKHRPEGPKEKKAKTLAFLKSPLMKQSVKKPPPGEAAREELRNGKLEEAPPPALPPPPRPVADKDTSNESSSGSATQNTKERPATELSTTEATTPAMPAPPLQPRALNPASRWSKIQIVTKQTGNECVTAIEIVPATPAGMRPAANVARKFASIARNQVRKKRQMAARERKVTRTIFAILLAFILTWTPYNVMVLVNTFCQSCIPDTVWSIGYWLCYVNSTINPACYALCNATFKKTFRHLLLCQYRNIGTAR

As to `Cn1c(N)c(C#N)c(C#N)c1-c1ccccc1`, the cell count in [1] came to 625. The inhibition in test [1] was -10.7% (inactive); in test [2] it was -93.2% (inactive); in test [4], -2.59% (inactive); in test [9] it was 31.5% (inactive). In [2], this molecule yielded a nuclei count of 183%. Also, the z-score is -0.336 in test [3] (setting [10]), -0.891 in test [3] (setting [11]) and 0.762 in test [3] (setting [12]). The fluorescence slope was -0.339 (inactive) in test [5] and 0.00399 (inactive) in test [7]. The NADPH fluorescence slope in [6] was -1.8e-05 (inactive). In [8], the molecule was called inactive.

Consider `Cc1ccccc1N1C(=O)CC(Sc2nnc(-c3ccccc3)o2)C1=O` (stereo unspecified), for which the cell count in [1] is 482. The inhibition in test [1] was -2.4% (inactive); in test [2] it was -29.2% (inactive); in test [4], 5.95% (inactive); in [9] it was 57.7% (active). The molecule also came in with a nuclei count in test [2] of 177%. The figures for the z-score in test [3] (setting [10]), in test [3] (setting [11]) and in test [3] (setting [12]) were -0.982, -1.28 and 2.47, respectively. Besides, the figures for the fluorescence slope in test [5] and in test [7] were -0.383 (inactive) and 0.00539 (inactive), respectively. Further, the NADPH fluorescence slope in test [6] is -3.3e-05 (inactive). In addition, the call in test [8] was inactive.

Turning to `CCCCc1nc(N2CCOCC2)c(C#N)c2c1COC(C)(C)C2`, in test [1], the cell count is 530. Besides, the inhibition was -4.2% (inactive) in test [1], -202% (inactive) in [2], 15.4% (inactive) in test [4] and 1.03% (inactive) in [9]. Also, the nuclei count in test [2] was 149%. Further, the values for the z-score in [3] (setting [10]), in [3] (setting [11]) and in [3] (setting [12]) were 1.13, -0.937 and -0.238, respectively. Moreover, the results for the fluorescence slope in [5] and in test [7] were -0.458 (inactive) and 0.00404 (inactive), respectively. Besides, the NADPH fluorescence slope in test [6] was -6.7e-05 (inactive). Moreover, the molecule was called inactive in [8].

As to `COc1ccc(NC(=O)c2c(C)cc(=O)oc2C)c(OC)c1`, in test [1], the cell count was 631. The inhibition in test [1] is 3.2% (inactive); in test [2], 11.9% (inactive); in [4], -7.67% (inactive); in test [9] it was -7.06% (inactive). In test [2], this molecule returned a nuclei count of 111%. For the same molecule, the results for the z-score in test [3] (setting [10]), in test [3] (setting [11]) and in test [3] (setting [12]) were 0.599, -0.258 and 0.577, respectively. Further, the results for the fluorescence slope in test [5] and in test [7] were -0.454 (inactive) and 0.00518 (inactive), respectively. Further, in test [6], the NADPH fluorescence slope is -3.9e-05 (inactive). In addition, the result in test [8] was inactive.

In the case of `COC(=O)C(NC(=O)c1ccccc1)(Nc1nc(C)cs1)C(F)(F)F` (stereo unspecified), the cell count in [1] was found to be 687. Further, the inhibition in test [1] was -8.5% (inactive); in [2], -24.1% (inactive); in [4], 10.9% (inactive); in [9] it was 11.6% (inactive). The molecule further came in with a nuclei count in [2] of 152%. The z-score in test [3] (setting [10]) is -0.446; in test [3] (setting [11]), -1.08; in test [3] (setting [12]), 0.594. The figures for the fluorescence slope in test [5] and in test [7] were -0.481 (inactive) and 0.00439 (inactive), respectively. The NADPH fluorescence slope in test [6] was -3.9e-05 (inactive). Moreover, the outcome in test [8] was inactive.

`COC(=O)c1[nH]c(C)c(/C(O)=C2\C(=O)C(=O)N(CCN3CCOCC3)C2c2ccccc2OC)c1C` (stereo unspecified): the cell count in [1] is 610. For the same molecule, the inhibition was -6% (inactive) in test [1], -13.3% (inactive) in [2], -7.28% (inactive) in test [4] and 5.11% (inactive) in [9]. Also, the nuclei count in [2] amounted to 168%. Also, the z-score was -1.87 in test [3] (setting [10]), 0.251 in [3] (setting [11]) and -0.629 in [3] (setting [12]). Further, the fluorescence slope in test [5] was -0.491 (inactive); in test [7], 0.00635 (inactive). Moreover, the NADPH fluorescence slope in test [6] is -0.000142 (inactive). Besides, the result in test [8] was inactive.

On to `O=C1CC(NCc2ccncc2)C(=O)N1c1ccc(Cl)cc1` (stereo unspecified), for which, in [1], the cell count was determined as 479. For the same molecule, the inhibition is 2.2% (inactive) in test [1], -20.1% (inactive) in [2], 2.71% (inactive) in [4] and 25.9% (inactive) in test [9]. Also, the nuclei count in test [2] came out at 150%. Besides, the z-score is 0.96 in test [3] (setting [10]), -0.274 in test [3] (setting [11]) and -0.794 in [3] (setting [12]). For the same molecule, the fluorescence slope is -0.464 (inactive) in test [5] and 0.00465 (inactive) in test [7]. The NADPH fluorescence slope in [6] was -3.3e-05 (inactive). The outcome in [8] was inactive.
